The subject of one data set is HepG2. Briefly: Cytotoxicity against human HepG2 cells assessed as cell viability at 10 uM after 24 hrs by MTS assay. The format is cell-based. To be noted: hepg2, 24 h.
`OC[C@H]1O[C@@H](O[C@H](CCc2ccc(O)cc2)C[C@H](O)CCc2ccc(O)cc2)[C@H](O)[C@@H](O)[C@@H]1O`: the Activity result is “Non-toxic”.
On the same count and under the same terms, to `OC[C@H]1O[C@@H](O[C@@H]2C[C@H](CCc3ccc(O)c(O)c3)O[C@H](c3ccc(O)c(O)c3)C2)[C@H](O)[C@@H](O)[C@@H]1O` [PLANTAGINEOSIDE C] belongs “Non-toxic”.

The next data set addresses T1, Peroxisome proliferator-activated receptor gamma (Homo sapiens, UniProt P37231).
T1 sequence (P37231 whole entry): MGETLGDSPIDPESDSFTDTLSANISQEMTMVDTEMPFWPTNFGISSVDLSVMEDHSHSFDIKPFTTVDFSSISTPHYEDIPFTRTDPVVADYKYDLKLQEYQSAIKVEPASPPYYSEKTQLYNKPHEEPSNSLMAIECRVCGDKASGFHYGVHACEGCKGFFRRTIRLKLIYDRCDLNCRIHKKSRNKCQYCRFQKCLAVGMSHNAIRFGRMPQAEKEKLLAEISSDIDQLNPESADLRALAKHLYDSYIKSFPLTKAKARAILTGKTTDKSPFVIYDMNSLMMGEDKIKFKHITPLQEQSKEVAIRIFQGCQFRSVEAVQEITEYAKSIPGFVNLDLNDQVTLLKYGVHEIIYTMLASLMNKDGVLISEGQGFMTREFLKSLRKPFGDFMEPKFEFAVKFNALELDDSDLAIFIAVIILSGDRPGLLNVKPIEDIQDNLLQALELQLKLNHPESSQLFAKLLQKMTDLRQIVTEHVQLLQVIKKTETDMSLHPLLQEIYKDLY
Briefly: Transactivation of GAL4-fused PPARgamma ligand binding domain transfected in human HepG2 cells after 20 hrs by luciferase reporter gene assay.
Conditions: not given
The data set is classed as cell-based.
Molecule `OC[C@H]1O[C@@H](O[C@H](CCc2ccc(O)cc2)C[C@H](O)CCc2ccc(O)cc2)[C@H](O)[C@@H](O)[C@@H]1O` yielded an EC50 of more than 50 µM.
As to `OC[C@H]1O[C@@H](O[C@@H]2C[C@H](CCc3ccc(O)c(O)c3)O[C@H](c3ccc(O)c(O)c3)C2)[C@H](O)[C@@H](O)[C@@H]1O` [PLANTAGINEOSIDE C], the EC50 was more than 50 µM.

The target of the next data set is T2, Peroxisome proliferator-activated receptor alpha (Homo sapiens, UniProt Q07869).
T2 sequence (Q07869 whole entry): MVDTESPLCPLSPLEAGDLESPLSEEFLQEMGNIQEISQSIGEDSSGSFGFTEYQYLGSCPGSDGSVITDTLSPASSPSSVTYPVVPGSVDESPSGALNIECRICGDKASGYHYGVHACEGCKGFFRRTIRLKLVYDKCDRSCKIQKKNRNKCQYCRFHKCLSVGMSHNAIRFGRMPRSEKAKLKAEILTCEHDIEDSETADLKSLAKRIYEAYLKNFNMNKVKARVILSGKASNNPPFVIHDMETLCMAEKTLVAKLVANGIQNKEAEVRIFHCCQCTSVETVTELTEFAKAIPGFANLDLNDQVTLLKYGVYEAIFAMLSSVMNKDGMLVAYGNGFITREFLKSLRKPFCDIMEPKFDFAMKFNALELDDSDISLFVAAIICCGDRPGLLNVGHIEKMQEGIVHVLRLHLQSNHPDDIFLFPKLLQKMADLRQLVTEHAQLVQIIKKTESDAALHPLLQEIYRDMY
The experiment in a line: Transactivation of GAL4-fused PPARalpha ligand binding domain transfected in human HepG2 cells after 20 hrs by luciferase reporter gene assay. The format is cell-based.
Conditions: not given
The gist of the method: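 PPARα transactivation was measured by luciferase reporter in HepG2 cells. Activity was compared with a vehicle group, and ciprofibrate (1 µM) was the positive control.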
Molecule `OC[C@H]1O[C@@H](O[C@H](CCc2ccc(O)cc2)C[C@H](O)CCc2ccc(O)cc2)[C@H](O)[C@@H](O)[C@@H]1O` showed an EC50 of more than 50 µM.
On the same count and under the same terms, with `OC[C@H]1O[C@@H](O[C@@H]2C[C@H](CCc3ccc(O)c(O)c3)O[C@H](c3ccc(O)c(O)c3)C2)[C@H](O)[C@@H](O)[C@@H]1O` [PLANTAGINEOSIDE C] the figure was more than 50 µM.

A further data set has as its target T3, Peroxisome proliferator-activated receptor delta (Homo sapiens) (UniProt Q03181).
T3 sequence (whole entry): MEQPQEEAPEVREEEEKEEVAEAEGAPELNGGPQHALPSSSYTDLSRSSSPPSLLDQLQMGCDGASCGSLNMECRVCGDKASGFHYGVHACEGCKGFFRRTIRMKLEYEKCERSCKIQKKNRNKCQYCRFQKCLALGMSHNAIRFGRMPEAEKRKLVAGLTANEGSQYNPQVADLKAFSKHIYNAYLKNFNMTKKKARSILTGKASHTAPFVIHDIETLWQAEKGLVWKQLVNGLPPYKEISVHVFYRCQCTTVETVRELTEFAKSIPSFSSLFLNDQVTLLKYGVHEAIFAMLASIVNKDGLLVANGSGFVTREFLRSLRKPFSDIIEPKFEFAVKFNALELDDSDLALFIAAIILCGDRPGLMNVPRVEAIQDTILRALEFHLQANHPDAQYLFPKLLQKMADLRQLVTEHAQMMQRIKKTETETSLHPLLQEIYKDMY
The experiment in a line: (§1) Transactivation of GAL4-fused PPARbeta (delta) ligand binding domain transfected in human HepG2 cells after 20 hrs by luciferase reporter gene assay.
Conditions: not given
The data set is classed as cell-based. The essentials:
(§2)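 For PPARβ(δ), luciferase transactivation was measured in HepG2 cells against a vehicle group, with L-165041 (1 µM) as positive control. EC50 came from the dose–response, given as mean ± SD (n = 3), with a cutoff of EC50 > 50 µM for inactivity.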
On to `OC[C@H]1O[C@@H](O[C@H](CCc2ccc(O)cc2)C[C@H](O)CCc2ccc(O)cc2)[C@H](O)[C@@H](O)[C@@H]1O`, for which the Activity result was “Dose-dependent effect”.
On the same count and under the same terms, with `OC[C@H]1O[C@@H](O[C@@H]2C[C@H](CCc3ccc(O)c(O)c3)O[C@H](c3ccc(O)c(O)c3)C2)[C@H](O)[C@@H](O)[C@@H]1O` [PLANTAGINEOSIDE C] the entry was “Dose-dependent effect”.

The next data set has as its target T4, Peroxisome proliferator-activated receptor delta (Homo sapiens, UniProt Q03181).
T4 sequence (Q03181 whole entry): T3 sequence (whole entry)
The data set is described as §1.
Conditions: not given
The data set is classed as cell-based. The essentials:
as §2
For the molecule `OC[C@H]1O[C@@H](O[C@H](CCc2ccc(O)cc2)C[C@H](O)CCc2ccc(O)cc2)[C@H](O)[C@@H](O)[C@@H]1O`, the EC50 was 29.3 µM.
The molecule `OC[C@H]1O[C@@H](O[C@@H]2C[C@H](CCc3ccc(O)c(O)c3)O[C@H](c3ccc(O)c(O)c3)C2)[C@H](O)[C@@H](O)[C@@H]1O` [PLANTAGINEOSIDE C] had an EC50 of 30.1 µM.
`CCCc1c(OCCCOc2ccc(OCC(=O)O)cc2)ccc(C(C)=O)c1O` displayed an EC50 of 0.65 µM.

The next data set addresses T5, Peroxisome proliferator-activated receptor (Homo sapiens, UniProt P37231+Q07869+Q03181).
T5 sequence (P37231 whole entry): T1 sequence (P37231 whole entry)
T5 sequence (Q07869 whole entry): T2 sequence (Q07869 whole entry)
T5 sequence (Q03181 whole entry): T3 sequence (whole entry)
The experiment in a line: (§3) Transactivation of PPAR transfected in human HepG2 cells after 20 hrs by luciferase reporter gene assay. The data set is classed as cell-based.
Conditions: not given
Molecule `OC[C@H]1O[C@@H](O[C@H](CCc2ccc(O)cc2)C[C@H](O)CCc2ccc(O)cc2)[C@H](O)[C@@H](O)[C@@H]1O` gave an EC50 of 1.2 µM.
Regarding `OC[C@H]1O[C@@H](O[C@@H]2C[C@H](CCc3ccc(O)c(O)c3)O[C@H](c3ccc(O)c(O)c3)C2)[C@H](O)[C@@H](O)[C@@H]1O` [PLANTAGINEOSIDE C], the EC50 was 5.2 µM.

A further data set concerns the target Peroxisome proliferator-activated receptor (Homo sapiens) (UniProt P37231+Q07869+Q03181). Described as §3.
Conditions: not given
The data set is classed as cell-based.
For the molecule `OC[C@H]1O[C@@H](O[C@H](CCc2ccc(O)cc2)C[C@H](O)CCc2ccc(O)cc2)[C@H](O)[C@@H](O)[C@@H]1O`, the Activity entry was “Dose-dependent effect”.
Consider `OC[C@H]1O[C@@H](O[C@@H]2C[C@H](CCc3ccc(O)c(O)c3)O[C@H](c3ccc(O)c(O)c3)C2)[C@H](O)[C@@H](O)[C@@H]1O` [PLANTAGINEOSIDE C], for which the Activity entry was “Dose-dependent effect”.

A further data set has as its system HepG2. The experiment in a line: (§4) Inhibition of NF-kappaB expressed in human HepG2 cells assessed as inhibition of TNFalpha-induced luciferase activity preincubated for 1 hr followed by TNFalpha challenge measured after 1 hr by reporter gene assay. The format is cell-based.
Conditions: not given
The essentials: (§5)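 HepG2 cells transfected with an NF-κB-luciferase reporter were pretreated with compound at 0.1, 1 and 10 µM, then stimulated with TNF-α at 10 ng/mL. Sulfasalazine at 10 µM served as positive control. Luciferase activity was read. Data are mean ± SD (n = 3), with Dunnett's multiple comparison test, and IC50 was derived from the dose–response.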
Consider `OC[C@H]1O[C@@H](O[C@H](CCc2ccc(O)cc2)C[C@H](O)CCc2ccc(O)cc2)[C@H](O)[C@@H](O)[C@@H]1O`, for which the inhibition result was “Dose-dependent effect”.
On the same count and under the same terms, with `OC[C@H]1O[C@@H](O[C@@H]2C[C@H](CCc3ccc(O)c(O)c3)O[C@H](c3ccc(O)c(O)c3)C2)[C@H](O)[C@@H](O)[C@@H]1O` [PLANTAGINEOSIDE C] the entry was “Dose-dependent effect”.

System in another data set: not listed separately
Described as §4. The format is cell-based.
Conditions: not given
The gist of the method: as §5
Consider `O=C(O)c1cc(/N=N/c2ccc(S(=O)(=O)Nc3ccccn3)cc2)ccc1O` [SULFASALAZINE], for which the IC50 was 0.9 µM.
On the same count and under the same terms, to `OC[C@H]1O[C@@H](O[C@H](CCc2ccc(O)cc2)C[C@H](O)CCc2ccc(O)cc2)[C@H](O)[C@@H](O)[C@@H]1O` belongs 6.2 µM; to `OC[C@H]1O[C@@H](O[C@@H]2C[C@H](CCc3ccc(O)c(O)c3)O[C@H](c3ccc(O)c(O)c3)C2)[C@H](O)[C@@H](O)[C@@H]1O` [PLANTAGINEOSIDE C], 8 µM.

Source of the values: ChEMBL document CHEMBL2157928, “Diarylheptanoid glycosides from Tacca plantaginea and their effects on NF-κB activation and PPAR transcriptional activity” (Bioorg Med Chem Lett, 2012).
